Common to all, as to format: functional
The test system of one assay is U-251. Description: Growth inhibition of human U251 cells at 10 uM after 48 hrs by coulter counter method. The following applies: U-251, 48 h, read-out: GI. The essentials: (§1)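 Single high-dose NCI 60-cell-line panel screen across nine tumor subpanels. Test solutions (0.2 mL) were added in duplicate to wells holding 1.8 mL of culture at 6 × 10⁴ cells/mL. Controls got PBS and DMSO at identical dilutions. Incubation was 48 h at 37 °C in humidified 5% CO₂. Cells were diluted 10-fold in saline, Coulter-counted and dilution-corrected. Results were expressed as percent growth inhibition versus control.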

A further assay deals with T47D. In words: Growth inhibition of human T47D cells at 10 uM after 48 hrs by coulter counter method. The following applies: read-out: GI. In outline:
as §1

The subject of the next assay is OVCAR-4. Description: Growth inhibition of human OVCAR4 cells at 10 uM after 48 hrs by coulter counter method. The conditions noted are these: OVCAR-4, 48 h, read-out: GI. In outline: as §1
In another assay the test system is SR. Description: Growth inhibition of human SR cells at 10 uM after 48 hrs by coulter counter method. The following applies: read-out: GI. In outline:
as §1

For the next assay, the system named is MCF7. Description: Growth inhibition of human MCF7 cells at 10 uM after 48 hrs by coulter counter method. The following applies: MCF7, 48 h, read-out: GI. The essentials: as §1
In a further assay the test system is A549. Description: Growth inhibition of human A549 cells at 10 uM after 48 hrs by coulter counter method. The following applies: A549, 48 h, read-out: GI. The essentials: as §1
The subject of the next assay is MOLT-4. Description: Growth inhibition of human MOLT4 cells at 10 uM after 48 hrs by coulter counter method. The following applies: MOLT-4, 48 h, read-out: GI. The essentials: as §1
The next assay relates to UACC-62. Description: Growth inhibition of human UACC62 cells at 10 uM after 48 hrs by coulter counter method. The following applies: UACC-62, 48 h, read-out: GI. In outline:
as §1

Another assay deals with SK-OV-3. In words: Growth inhibition of human SKOV3 cells at 10 uM after 48 hrs by coulter counter method. The conditions noted are these: SK-OV-3, 48 h, read-out: GI. The essentials: as §1
The test system of a further assay is MDA-MB-468. Description: Growth inhibition of human MDA-MB-468 cells at 10 uM after 48 hrs by coulter counter method. The conditions noted are these: MDA-MB-468, 48 h, read-out: GI. In outline:
as §1

A further assay deals with NCI-H226. In words: Growth inhibition of human NCI-H226 cells at 10 uM after 48 hrs by coulter counter method. The following applies: NCI-H226, 48 h, read-out: GI. The essentials:
as §1

A further assay has as its system HOP-92. In words: Growth inhibition of human HOP92 cells at 10 uM after 48 hrs by coulter counter method. The following applies: HOP-92, 48 h, read-out: GI. In outline: as §1
For a further assay, the system named is COLO 205. In words: Growth inhibition of human COLO205 cells at 10 uM after 48 hrs by coulter counter method. The conditions noted are these: COLO 205, 48 h, read-out: GI. In outline:
as §1

The test system of another assay is HCT-116. Description: Growth inhibition of human HCT116 cells at 10 uM after 48 hrs by coulter counter method. The conditions noted are these: HCT-116, 48 h, read-out: GI. In outline: as §1
The subject of another assay is SNB-75. Description: Growth inhibition of human SNB75 cells at 10 uM after 48 hrs by coulter counter method. The conditions noted are these: SNB-75, 48 h, read-out: GI. In outline: as §1
The subject of the next assay is SF-268. In words: Growth inhibition of human SF268 cells at 10 uM after 48 hrs by coulter counter method. The following applies: SF-268, 48 h, read-out: GI. The essentials:
as §1

The next assay concerns NCI-H23. In words: Growth inhibition of human NCI-H23 cells at 10 uM after 48 hrs by coulter counter method. The conditions noted are these: NCI-H23, 48 h, read-out: GI. The essentials: as §1
The test system of another assay is 786-0. Description: Growth inhibition of human 786-0 cells at 10 uM after 48 hrs by coulter counter method. The conditions noted are these: 786-0, 48 h, read-out: GI. The essentials:
as §1

The subject of a further assay is SF-539. Description: Growth inhibition of human SF539 cells at 10 uM after 48 hrs by coulter counter method. The conditions noted are these: SF-539, 48 h, read-out: GI. The essentials: as §1
For a further assay, the system named is HL-60(TB). In words: Growth inhibition of human HL-60(TB) cells at 10 uM after 48 hrs by coulter counter method. The conditions noted are these: HL-60, 48 h, read-out: GI. The essentials: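 Part of the NCI 60-cell-line single-high-dose panel. Cells were seeded at 6 × 10⁴ cells/mL with test solution in duplicate wells, alongside PBS/DMSO controls at identical dilutions. Plates were held 48 h at 37 °C in a humidified 5% CO₂ incubator. Cells were then diluted 10-fold in saline and counted by Coulter counter, with counts corrected for dilution. Results are percent growth of treated cells, reported as GI %.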

In the next assay the test system is SN12C. In words: Growth inhibition of human SN12C cells at 10 uM after 48 hrs by coulter counter method. The following applies: read-out: GI. The essentials: as §1
Another assay concerns NCI-H522. Description: Growth inhibition of human NCI-H522 cells at 10 uM after 48 hrs by coulter counter method. The conditions noted are these: NCI-H522, 48 h, read-out: GI. In outline:
as §1

A further assay relates to KM12. Description: Growth inhibition of human KM12 cells at 10 uM after 48 hrs by coulter counter method. The following applies: KM12, 48 h, read-out: GI. In outline: as §1
The next assay relates to CCRF-CEM. In words: Growth inhibition of human CCRF-CEM cells at 10 uM after 48 hrs by coulter counter method. The conditions noted are these: read-out: GI. The essentials:
as §1

The test system of the next assay is SK-MEL-28. In words: Growth inhibition of human SK-MEL-28 cells at 10 uM after 48 hrs by coulter counter method. The conditions noted are these: SK-MEL-28, 48 h, read-out: GI. The essentials: as §1
The subject of the next assay is SK-MEL-2. In words: Growth inhibition of human SK-MEL-2 cells at 10 uM after 48 hrs by coulter counter method. The conditions noted are these: SK-MEL-2, 48 h, read-out: GI. In outline:
as §1

Assay [1] is described as follows: Growth inhibition of human Hs 578T cells at 10 uM after 48 hrs by coulter counter method. The following applies: read-out: GI. The essentials: as §1
For the next assay, the system named is MDA-MB-231. Description: Growth inhibition of human MDA-MB-231 cells at 10 uM after 48 hrs by coulter counter method. The following applies: MDA-MB-231, 48 h, read-out: GI. The essentials: as §1
The next assay has as its system UO-31. Description: Growth inhibition of human UO31 cells at 10 uM after 48 hrs by coulter counter method. The following applies: UO-31, 48 h, read-out: GI. In outline: as §1
For a further assay, the system named is K562. Description: Growth inhibition of human K562 cells at 10 uM after 48 hrs by coulter counter method. The following applies: K562, 48 h, read-out: GI. In outline: as §1
The next assay deals with IGROV-1. In words: Growth inhibition of human IGROV1 cells at 10 uM after 48 hrs by coulter counter method. The conditions noted are these: IGROV-1, 48 h, read-out: GI. The essentials: as §1
For a further assay, the system named is M14. In words: Growth inhibition of human M14 cells at 10 uM after 48 hrs by coulter counter method. The conditions noted are these: M14, 48 h, read-out: GI. In outline: as §1
The subject of the next assay is CAKI-1. In words: Growth inhibition of human Caki1 cells at 10 uM after 48 hrs by coulter counter method. The following applies: CAKI-1, 48 h, read-out: GI. The essentials:
as §1

The test system of a further assay is PC-3. Description: Growth inhibition of human PC3 cells at 10 uM after 48 hrs by coulter counter method. The conditions noted are these: PC-3, 48 h, read-out: GI. The essentials: as §1

Each structure is given as a SMILES string.

For the compound `O=C(CSc1nc2ccccc2c(=O)n1-c1ccc(Cl)cc1)c1ccc(Cl)cc1`, the inhibition of growth at 10 µM in the assay on U-251, with T47D, in the assay on OVCAR-4, in the assay on SR, in the assay with MCF7 and in the assay with A549 was 30% throughout. In addition, the inhibition of growth at 10 µM in the assay with MOLT-4, in the assay with UACC-62, in the assay on SK-OV-3, with MDA-MB-468, in the assay with NCI-H226 and in the assay with HOP-92 was 30% throughout. In addition, the inhibition of growth at 10 µM with COLO 205, in the assay with HCT-116, in the assay with SNB-75, in the assay on SF-268, in the assay on NCI-H23 and in the assay on 786-0 was 30% each time. The inhibition of growth at 10 µM with SF-539 came out at 30%; in the assay with HL-60(TB), 30%; in the assay on SN12C it was 30%; in the assay on NCI-H522, 52.6%; in the assay with KM12, 30%; in the assay with CCRF-CEM it was 30%. Besides, the inhibition of growth at 10 µM (in the assay with SK-MEL-28; in the assay on SK-MEL-2; in assay [1]; in the assay on MDA-MB-231; in the assay on UO-31; in the assay with K562) was 30% throughout. Further, the inhibition of growth at 10 µM with IGROV-1 was determined as 43.7%; with M14, 30%; with CAKI-1, 30%.

For `COc1ccc(-n2c(SCC(=O)c3ccc(Cl)cc3)nc3ccccc3c2=O)cc1`, the inhibition of growth at 10 µM in the assay on U-251 was determined as 31.6%; in the assay with T47D, 30%; with OVCAR-4 it was 32.1%; in the assay on SR, 30%; in the assay with PC-3, 55.3%; in the assay with MCF7, 34.3%. Besides, the inhibition of growth at 10 µM with MOLT-4 is 30%; with UACC-62, 76.7%; in the assay with SK-OV-3, 31.9%; with MDA-MB-468 it was 41.4%; with NCI-H226, 75.6%; in the assay with COLO 205, 53.1%. Also, the inhibition of growth at 10 µM came out at 54.6% in the assay with HCT-116; 47.4% in the assay with SNB-75; 49% with SF-268; 41.1% in the assay with NCI-H23; 31.1% in the assay on 786-0; 68.6% with SF-539. Also, the inhibition of growth at 10 µM worked out at 33.3% in the assay on HL-60(TB); 32.5% with SN12C; 23% with NCI-H522; 41.8% in the assay on KM12; 30% in the assay with CCRF-CEM; 30% in the assay on SK-MEL-28. Moreover, the inhibition of growth at 10 µM was 30% in the assay with SK-MEL-2; 80.6% in assay [1]; 33.3% in the assay on MDA-MB-231; 30% in the assay with UO-31; 45.7% in the assay on IGROV-1; 30% with M14.

In the case of `CCn1c(SCC(=O)c2ccc(OC)cc2)nc2ccccc2c1=O`, the inhibition of growth at 10 µM with U-251, in the assay on T47D, in the assay on OVCAR-4, in the assay with SR, in the assay with PC-3 and in the assay with MCF7 was 30% throughout. Further, the inhibition of growth at 10 µM in the assay on A549, in the assay with MOLT-4, in the assay with UACC-62, in the assay with SK-OV-3, in the assay with MDA-MB-468 and in the assay on NCI-H226 was 30% throughout. In addition, the inhibition of growth at 10 µM in the assay with HOP-92, in the assay on COLO 205, in the assay with HCT-116, in the assay with SNB-75, with SF-268 and in the assay with NCI-H23 was 30% throughout. The inhibition of growth at 10 µM was 30% in the assay with 786-0; 30% in the assay with SF-539; 30% in the assay with HL-60(TB); 30% with SN12C; less than 30% in the assay with NCI-H522; 30% with KM12. For the same compound, the inhibition of growth at 10 µM came out at 30% with CCRF-CEM; 30% with SK-MEL-28; 30% in the assay on SK-MEL-2; 30% in assay [1]; 30% in the assay on MDA-MB-231; 31.6% in the assay on UO-31. Also, the inhibition of growth at 10 µM in the assay on IGROV-1, in the assay on M14 and in the assay with CAKI-1 was 30% each time.

Take `CN(C)c1ccc(-c2nnc(Nc3nc4ccccc4c(=O)n3-c3ccccc3)s2)cc1`: the inhibition of growth at 10 µM was 34.6% in the assay on MOLT-4 and 52% in the assay with K562.

Take `O=c1nc(Nc2nc3ccccc3c(=O)n2-c2ccc(Cl)cc2)cc(O)[nH]1`: the inhibition of growth at 10 µM in the assay with MOLT-4 was 34.6%; with K562, 52%.

On to `O=c1nc(Nc2nc3ccccc3c(=O)n2-c2ccccc2)cc(O)[nH]1`, for which the inhibition of growth at 10 µM in the assay on IGROV-1 worked out at 72.3%.

With `O=C1Nc2ccc(CNc3ccccn3)cc2C(c2ccc(Cl)cc2)N1` (stereo not given), the results for the inhibition of growth at 10 µM in the assay on T47D and with UO-31 were 43.9% and 40.5%, respectively.

Regarding `COc1ccc(C2NC(=O)Nc3ccc(S(=O)(=O)Nc4ccccn4)cc32)cc1` (stereo not given), the inhibition of growth at 10 µM in the assay on T47D was 43.9%; with UO-31, 40.5%.

The values are drawn from ChEMBL document CHEMBL1629431, “Synthesis and antitumor activity of some 2, 3-disubstituted quinazolin-4(3H)-ones and 4, 6- disubstituted- 1, 2, 3, 4-tetrahydroquinazolin-2H-ones” (2010).
